Assay results reported in ChEMBL document CHEMBL2406927, “Inhibitory effect of resveratrol dimerized derivatives on nitric oxide production in lipopolysaccharide-induced RAW 264.7 cells” (Bioorg Med Chem Lett, 2013).
Calls of active or inactive are those of the source. No cut-off for these calls is given here.

Assays:
[1] = test system: RAW264.7; assay: Antiinflammatory activity in mouse RAW264.7 cells assessed as inhibition of LPS-induced NO production treated 2 hrs before LPS challenge measured after 24 hrs; format: functional, cell-based
Method in brief: (§1)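 Cells were pretreated with compound for 2 h before LPS (1 μg/mL), then incubated 24 h. NO production was determined by nitrite/nitrate assay and expressed as a percentage of LPS-stimulated cells (means, SEM). IC50 is the concentration giving 50% inhibition of NO production. Data come from at least three independent experiments, each run in duplicate.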

[2] = test system: RAW264.7; assay: Antiinflammatory activity in mouse RAW264.7 cells assessed as LPS-induced NO production at 10 uM treated 2 hrs before LPS challenge measured after 24 hrs
[3] = test system: RAW264.7; assay: Antiinflammatory activity in mouse RAW264.7 cells assessed as inhibition of IL-1beta release at 10 uM after 24 hrs by ELISA; format: functional, cell-based
Method in brief: (§2)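 RAW 264.7 cells were preincubated 2 h with compound (5–20 μM), then stimulated with LPS (1 μg/mL) for 24 h. IL-1β release was measured by ELISA and compared with LPS-stimulated and unstimulated cells. Data come from at least three independent experiments, each run in duplicate.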

[4] = test system: RAW264.7; assay: Antiinflammatory activity in mouse RAW264.7 cells assessed as inhibition of LPS-induced iNOS expression at 10 uM after 24 hrs by Western blot analysis; format: functional, cell-based
Method in brief: (§3)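 Western blot quantitation of iNOS protein, with β-actin as loading control. RAW 264.7 cells were given a 2 h compound pretreatment (5–20 μM), then 1 μg/mL LPS for 24 h. Data come from at least three independent experiments, each performed in duplicate.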

[5] = test system: RAW264.7; assay: Antiinflammatory activity in mouse RAW264.7 cells assessed as inhibition of LPS-induced NO production at 10 uM treated 2 hrs before LPS challenge measured after 24 hrs; format: functional; method in brief: as §1
[6] = test system: RAW264.7; assay: Antiinflammatory activity in mouse RAW264.7 cells assessed as inhibition of LPS-induced NO production at 20 uM treated 2 hrs before LPS challenge measured after 24 hrs; format: functional, cell-based; method in brief: as §1
[7] = test system: RAW264.7; assay: Antiinflammatory activity in mouse RAW264.7 cells assessed as inhibition of IL-1beta release at 20 uM after 24 hrs by ELISA; format: functional, cell-based; method in brief: as §2
[8] = test system: RAW264.7; assay: Antiinflammatory activity in mouse RAW264.7 cells assessed as inhibition of LPS-induced iNOS expression at 20 uM after 24 hrs by Western blot analysis; format: functional, cell-based; method in brief: as §3
[9] = target: JNK1/JNK2 (Mus musculus) (UniProt Q91Y86+Q9WTU6); assay: Inhibition of LPS-induced JNK1/2 phosphorylation in mouse RAW264.7 cells after 45 mins by Western blot analysis; format: cell-based
Method in brief: (§4)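 Phosphorylation of p38, JNK1/2 and ERK1/2 was detected by Western blot 45 min after LPS stimulation of RAW 264.7 cells. Each phospho-band was quantified against its total kinase as loading control. Data come from at least three independent experiments, each run in duplicate.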

[10] = target: MAP kinase p38 (Mus musculus) (UniProt P47811+O08911+Q9WUI1+Q9Z1B7); assay: Inhibition of LPS-induced p38 MAPK phosphorylation in mouse RAW264.7 cells after 45 mins by Western blot analysis; format: cell-based; method in brief: as §4
[11] = test system: RAW264.7; assay: Antiinflammatory activity in mouse RAW264.7 cells assessed as inhibition of LPS-induced IL-1beta release incubated for 2 hrs prior to LPS challenge measured after 24 hrs by ELISA; format: functional, cell-based; method in brief: as §2
[12] = test system: RAW264.7; assay: Antiinflammatory activity in mouse RAW264.7 cells assessed as inhibition of LPS-induced iNOS protein expression incubated for 2 hrs prior to LPS challenge measured after 24 hrs by Western blot analysis; format: functional, cell-based; method in brief: as §3
[13] = test system: RAW264.7; assay: Cytotoxicity against mouse RAW264.7 cells up to 20 uM; format: cell-based
[14] = Mus musculus, RAW264.7, read-out: IC50

Chain of JNK1/JNK2 (Mus musculus) (Q91Y86 whole entry, looked up): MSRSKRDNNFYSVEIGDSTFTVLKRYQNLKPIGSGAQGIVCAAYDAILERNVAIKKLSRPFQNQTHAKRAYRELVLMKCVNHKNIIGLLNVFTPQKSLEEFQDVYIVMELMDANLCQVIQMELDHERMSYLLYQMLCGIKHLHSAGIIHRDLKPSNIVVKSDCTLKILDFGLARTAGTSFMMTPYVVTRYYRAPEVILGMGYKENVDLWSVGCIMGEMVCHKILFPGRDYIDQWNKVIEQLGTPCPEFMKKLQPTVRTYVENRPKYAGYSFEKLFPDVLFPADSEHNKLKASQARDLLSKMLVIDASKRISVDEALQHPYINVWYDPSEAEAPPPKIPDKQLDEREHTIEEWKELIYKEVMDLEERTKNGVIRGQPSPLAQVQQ
Chain of JNK1/JNK2 (Mus musculus) (Q9WTU6 whole entry, looked up): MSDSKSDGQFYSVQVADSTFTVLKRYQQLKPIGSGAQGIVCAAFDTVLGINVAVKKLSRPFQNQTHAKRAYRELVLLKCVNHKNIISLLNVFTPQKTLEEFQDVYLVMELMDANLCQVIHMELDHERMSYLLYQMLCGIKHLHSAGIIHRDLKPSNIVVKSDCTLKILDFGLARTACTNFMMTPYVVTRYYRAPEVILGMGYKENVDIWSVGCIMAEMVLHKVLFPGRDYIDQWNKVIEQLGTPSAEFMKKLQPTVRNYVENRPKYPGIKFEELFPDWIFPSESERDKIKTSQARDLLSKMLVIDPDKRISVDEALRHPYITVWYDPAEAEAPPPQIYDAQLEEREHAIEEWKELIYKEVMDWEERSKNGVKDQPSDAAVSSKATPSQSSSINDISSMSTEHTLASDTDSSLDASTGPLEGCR

SMILES | IC50 [1, 14] [µM] | NO production % at 10 µM [2] [%] | other results
COc1ccc(/C=C2/c3cc(OC)cc(OC)c3[C@@H](c3ccccc3)[C@@H]2c2cc(OC)cc(OC)c2)cc1 | > 200 | 84.3 | –
COc1ccc([C@@H]2c3c(OC)cc(OC)cc3/C(=C/c3ccc(Cl)cc3)[C@H]2c2cc(OC)cc(OC)c2)cc1 | > 200 | 90.7 | –
COc1ccc([C@@H]2c3c(OC)cc(OC)cc3/C(=C/c3ccc(C)cc3)[C@H]2c2cc(OC)cc(OC)c2)cc1 | > 200 | 99.2 | –
COc1cc(OC)cc([C@@H]2C(C(O)c3ccccc3)c3cc(OC)cc(OC)c3[C@H]2c2ccccc2)c1 (stereo not given in full) | 21.6 | 59.5 | –
Oc1c2ccccc2c2c3c(cccc13)N=N2 | – | – | inhibition [3]: Active; inhibition [4]: Active; inhibition [5]: Active
COc1cc(OC)cc([C@@H]2C(=O)c3cc(OC)cc(OC)c3[C@H]2c2ccccc2)c1 | 27.1 | 66 | –
COc1ccc(C(O)C2c3cc(OC)cc(OC)c3[C@@H](c3ccc(OC)cc3)[C@@H]2c2cc(OC)cc(OC)c2)cc1 (stereo not given in full) | > 200 | 77 | –
COc1ccc(CSC2c3cc(OC)cc(OC)c3[C@@H](c3ccc(OC)cc3)[C@@H]2c2cc(OC)cc(OC)c2)cc1 (stereo not given in full) | 12.5 | 70.5 | –
COc1cc(OC)cc([C@@H]2C(SCc3ccccc3)c3cc(OC)cc(OC)c3[C@H]2c2ccccc2)c1 (stereo not given in full) | > 200 | 75.9 | –
COc1ccc([C@@H]2c3c(OC)cc(OC)cc3C(C(O)c3ccccc3)[C@H]2c2cc(OC)cc(OC)c2)cc1 (stereo not given in full) | > 200 | 75.4 | –
COc1ccc([C@@H]2c3c(OC)cc(OC)cc3C(SCc3ccc(Cl)cc3)[C@H]2c2cc(OC)cc(OC)c2)cc1 (stereo not given in full) | > 200 | 79.8 | –
Oc1ccc([C@@H]2c3c(O)cc(O)cc3[C@H]3[C@H](c4ccc(O)cc4)c4c(O)cc(O)cc4[C@@H]23)cc1 (relative stereo) [PALLIDOL] | > 200 | 89.3 | –
COc1ccc([C@@H]2c3c(OC)cc(OC)cc3[C@H]3[C@H](c4ccc(OC)cc4)c4c(OC)cc(OC)cc4[C@@H]23)cc1 | > 200 | 80.2 | –
COc1cccc(-c2cc(=O)c3ccccc3o2)c1N | – | – | inhibition [3]: inactive; inhibition [4]: inactive; inhibition [5]: inactive
C[S+]([O-])c1ccc(-c2nc(-c3ccc(F)cc3)c(-c3ccncc3)[nH]2)cc1 (stereo not given) | – | – | inhibition [3]: Active; inhibition [4]: Active; inhibition [5]: Active
COc1ccc([C@@H]2c3c(OC)cc(OC)cc3C(O)[C@H]2c2cc(OC)cc(OC)c2)cc1 (stereo not given in full) | 7.87 | 58.3 | –
COc1ccc([C@@H]2c3c(OC)cc(OC)cc3/C(=C/c3ccc(F)cc3)[C@H]2c2cc(OC)cc(OC)c2)cc1 | > 200 | 95.9 | –

SMILES | IC50 [1, 14] [µM] | NO production % at 10 µM [2] [%] | other results
COc1ccc(C(O)C2c3cc(OC)cc(OC)c3[C@@H](c3ccccc3)[C@@H]2c2cc(OC)cc(OC)c2)cc1 (stereo not given in full) | 16.5 | 67.8 | –
COc1ccc([C@@H]2c3c(OC)cc(OC)cc3C(SCc3ccc(F)cc3)[C@H]2c2cc(OC)cc(OC)c2)cc1 (stereo not given in full) | > 200 | 92.5 | –
COc1cc(OC)cc([C@@H]2C(=O)c3cc(OC)cc(OC)c3[C@H]2c2ccc(F)cc2)c1 | 44.8 | 57.4 | –
COc1ccc([C@@H]2c3c(OC)cc(OC)cc3C(C(O)c3ccc(F)cc3)[C@H]2c2cc(OC)cc(OC)c2)cc1 (stereo not given in full) | > 200 | 81.4 | –
COc1ccc([C@@H]2c3c(OC)cc(OC)cc3C(C(O)c3ccc(Cl)cc3)[C@H]2c2cc(OC)cc(OC)c2)cc1 (stereo not given in full) | > 200 | 77.5 | –
COc1ccc(CSC2c3cc(OC)cc(OC)c3[C@@H](c3ccccc3)[C@@H]2c2cc(OC)cc(OC)c2)cc1 (stereo not given in full) | > 200 | 72.4 | –
O=C1c2cc(O)cc(O)c2[C@@H](c2ccc(O)cc2)[C@@H]1c1cc(O)cc(O)c1 [ISOPAUCIFLORAL F] | > 200 | 97.1 | –
COc1ccc([C@@H]2c3c(OC)cc(OC)cc3/C(=C/c3ccccc3)[C@H]2c2cc(OC)cc(OC)c2)cc1 | > 200 | 88.2 | –
COc1ccc([C@@H]2c3c(OC)cc(OC)cc3C(SCc3ccccc3)[C@H]2c2cc(OC)cc(OC)c2)cc1 (stereo not given in full) | > 200 | 78.1 | –
COc1ccc([C@@H]2c3c(OC)cc(OC)cc3C(SCc3ccc(C)cc3)[C@H]2c2cc(OC)cc(OC)c2)cc1 (stereo not given in full) | > 200 | 86.3 | –
COc1ccc(/C=C2/c3cc(OC)cc(OC)c3[C@@H](c3ccc(OC)cc3)[C@@H]2c2cc(OC)cc(OC)c2)cc1 | 6.26 | 56.1 | –
Oc1ccc(/C=C2/c3cc(O)cc(O)c3[C@@H](c3ccc(O)cc3)[C@@H]2c2cc(O)cc(O)c2)cc1 | – | 70 | IC50 ([1]; raw264.7): Not Active
COc1cc(OC)cc([C@@H]2C(O)c3cc(OC)cc(OC)c3[C@H]2c2ccccc2)c1 (stereo not given in full) | 3.38 | 49.5 | inhibition [6]: Active; inhibition [7]: Active; inhibition [8]: Active; inhibition [9]: Dose-dependent effect; inhibition [10]: Dose-dependent effect; inhibition [11]: Dose-dependent effect; inhibition [12]: Dose-dependent effect; Activity [13]: Non-toxic; inhibition [1]: Dose-dependent effect
COc1ccc([C@@H]2c3c(OC)cc(OC)cc3C(=O)[C@H]2c2cc(OC)cc(OC)c2)cc1 | > 200 | 60.9 | –
COc1ccc([C@@H]2c3c(OC)cc(OC)cc3C(C(O)c3ccc(C)cc3)[C@H]2c2cc(OC)cc(OC)c2)cc1 (stereo not given in full) | 26.5 | 63.5 | –
COc1cc(OC)cc([C@@H]2/C(=C\c3ccccc3)c3cc(OC)cc(OC)c3[C@H]2c2ccccc2)c1 | > 200 | 108 | –
COc1cc(OC)cc([C@@H]2C(O)c3cc(OC)cc(OC)c3[C@H]2c2ccc(F)cc2)c1 (stereo not given in full) | – | 54 | IC50 ([1]; raw264.7): Not Active
